High-throughput results deposited in PubChem BioAssay by Sanford-Burnham Center for Chemical Genomics.
An excerpt weighted towards active compounds, which were near 1.5% of everything screened.
APJ antagonist: antagonists of human APJ apelin receptor. P35414. CHO-K1 APJ beta-arrestin complementation, luminescence. inhibition, % at 20 µM. actives 0.32% (n = 330,000). AID 2521;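 active = inhibition above about 40% at 20 µM, limit read from the data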;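 also: cells challenged with 10 nM apelin-13 agonist together with compound; plate controls were apelin-13 plus DMSO wells for no effect and DMSO wells lacking apelin-13 for full effect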
CCR6 antagonist: CCR6 (human) receptor antagonism | CHO-K1 CCR6 PathHunter beta-arrestin, luminescence, CCL20-stimulated | inhibition, % at 20 µM | actives 0.49% (n = 340,000) | AID 493098;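 active = compounds whose inhibition of the agonist-driven luminescence signal at 20 µM reaches about 50%, limit read from the data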;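 also: cells stimulated with CCL20 at 14 nM final; plate controls were DMSO with CCL20 for no effect and DMSO without agonist for full effect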
EBI2 block: blocks human EBI2 receptor beta-arrestin signaling; actives 0.81% (n = 360,000); EBI2 beta-arrestin recruitment, luminescence, 7a,25-OHC stimulated; inhibition, % at 5 µM; in the data active = inhibition above about 38%;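 also: enzyme fragment complementation signal reports receptor beta-arrestin coupling in cells; 0% = agonist plus DMSO wells and 100% = wells without agonist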
APJ agonist: activates the human apelin receptor APJ | actives 0.11% (n = 330,000) | CHO-K1 APJ PathHunter beta-arrestin, luminescence; 0% DMSO wells, 100% apelin | activation, % at 20 µM | AID 2520;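 active = activation more than six SD over the plate average, tested at 20 µM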;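 also: 0% = DMSO alone and 100% = apelin-13 at 10 nM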
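assay system = CHO-K1 APJ beta-arrestin complementation cell line | input = cell density 1000 per well | dosing = compound 20 µM once, DMSO 1% | timing = compound 90 min 25 °C, reagent 1 h | measured by = luminescence from split beta-galactosidase complementation, Galacton Star/Emerald II substrate | read-out basis = APJ agonist activity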
CXCR6 block: CXCR6 (human) receptor inhibition. O00574. CHO-K1 PathHunter CXCR6 beta-arrestin, luminescence. inhibition, % at 20 µM. actives 0.36% (n = 360,000). AID 602244; in the data active = inhibition above about 34%, passing the limit was not always enough;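 also: antagonist mode with CXCL16 agonist at 10 nM final; 0% = 10 nM CXCL16 with DMSO and 100% = unstimulated wells without agonist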
Target sequence (O00574 whole entry, looked up): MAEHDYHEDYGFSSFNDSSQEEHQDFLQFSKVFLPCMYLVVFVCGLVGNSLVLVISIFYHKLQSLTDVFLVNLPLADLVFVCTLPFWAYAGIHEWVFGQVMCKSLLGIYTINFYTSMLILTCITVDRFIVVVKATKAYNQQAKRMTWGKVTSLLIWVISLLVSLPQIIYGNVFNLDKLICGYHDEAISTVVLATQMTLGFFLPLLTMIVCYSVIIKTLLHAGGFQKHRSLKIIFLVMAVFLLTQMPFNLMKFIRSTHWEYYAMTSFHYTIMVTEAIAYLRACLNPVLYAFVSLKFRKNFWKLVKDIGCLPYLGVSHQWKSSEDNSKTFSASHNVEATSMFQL
The depositor's hits bear a star; . = no result given.

SMILES	APJ antagonist	CCR6 antagonist	EBI2 block	APJ agonist	CXCR6 block
COc1ccc(S(=O)(=O)N2CCOCC2)cc1NC(=O)C1CCCN1C(=O)c1cccs1 (stereo unspecified)	-11	7	-11	-2	1
COCCn1c(SCC(=O)NC2CCCC(C)C2C)nc2ccccc2c1=O (stereo unspecified)	9	12	22	-6	-1
N#CC(C#N)=C1C=CC=CN1/C(=C\c1ccco1)C(=O)c1ccc(Cl)cc1	.	117*	74*	.	103*
O=C(O)c1cc(N=Nc2c(O)ccc3ccccc23)cc(C(=O)O)c1	.	57*	15	.	28
Cc1ccc(Nc2c(-c3ccccn3)nc3cc(C)ccn23)cc1	39	57*	7	-4	40*
CC1(C(=O)NCc2cccs2)Cc2c(-c3ccc4c(c3)OCO4)ccnc2O1 (stereo unspecified)	.	.	-10	.	3
CN(C(=O)COC(=O)COc1ccc(Cl)cc1)C1CCCCC1	-30	-14	3	-3	-7
COCCNC(=O)C1CCCN(C(=O)COc2ccc(Cl)cc2Cl)CC1 (stereo unspecified)	.	.	-3	.	-2
O=C(C(Br)=Cc1ccccc1)c1ccccc1	.	69*	69*	.	48*
O=[N+]([O-])c1ccc(N/N=C/c2ccc[nH]2)cc1	.	55*	5	.	10
C=CCN1C=C/C(=C\C=C(C#N)C#N)c2ccccc21	70*	74*	26	-16	46*
O=C(O)CCC1(CCC(=O)O)CCCC(CCC(=O)O)(CCC(=O)O)C1=O	.	12	-15	.	-5
O=C(CCN1C(=O)/C(=C/c2ccccc2Cl)SC1=S)NNC(=O)c1cccnc1	-3	-1	4	5	3
O=C(N/N=C/c1cc([N+](=O)[O-])cc([N+](=O)[O-])c1O)C(O)(c1ccccc1)c1ccccc1	24	32	7	-5	39*
CCOC(=O)C1CCN(Cc2ccccc2C(F)(F)F)CC1	1	15	-2	-1	-2
Cc1n[nH]c(C)c1S(=O)(=O)N(CC(=O)NC1CCCC1)c1ccc(C(C)C)cc1	4	11	1	0	-2
Oc1c(Br)cc(Br)cc1C=Nc1ccc2[nH]ncc2c1	-103	9	3	14*	10
CC(=O)c1cn(CC(=O)Nc2ccccc2Cl)c2ccccc12	-7	7	-1	4	6
CC(=O)c1ccc(NC(=O)c2ccc3nc(-c4ccco4)c(-c4ccco4)nc3c2)cc1	-7	33	-7	6	46*
COC(=O)Cc1ccc(OC2(C)CCN(Cc3ccc(-c4ccccn4)cc3)C2)cc1 (stereo unspecified)	.	.	-37	.	8
CN(Cc1ccccc1)S(=O)(=O)c1ccc(NC(=S)NC(=O)C2CCCCC2)cc1	5	51*	18	-4	33
CCC(C)(C)C1CCC(=NNC(=S)Nc2ccccc2)CC1 (stereo unspecified)	8	31	11	-5	7
N#C/C(=C/c1cn(-c2ccccc2)nc1-c1cccc(OCc2ccccc2)c1)C(=O)NCCCn1ccnc1	2	16	29	-2	9
C/C(=N\NC(=O)C1CCCN(S(=O)(=O)c2ccccc2)C1)c1ccccn1 (stereo unspecified)	35	.	2	-7	40*
CCS(=O)(=O)c1ccc(OC)c(N=Nc2ccc(O)c3ncccc23)c1	22	10	-3	-8	4
SMILES	APJ antagonist	CCR6 antagonist	EBI2 block	APJ agonist	CXCR6 block
O=C(Nc1cccc([N+](=O)[O-])c1)c1cc2ccccc2cc1O	-16	26	-3	7	3
O=C(NCc1ccc(Cl)cc1)N1CCN(C(=O)c2ccccc2)CC1	.	.	25	.	4
CCCCCCCCCC[N+](C)(C)CC/C=C1/c2ccccc2Sc2ccc(Cl)cc21	12	-4	-1	1	49*
O=[N+]([O-])c1ccc(N=Cc2sc3ccccc3c2O)cc1	1	52*	2	-3	-8
O=C1NC[C@@H](CCCCN2C[C@H](Cc3ccccc3)N(Cc3ccccc3)C(=O)C2=O)N(Cc2ccccc2)C1=O	.	.	2	.	4
COc1ccc(OC)c(NC(=O)COc2cc(O)c3c(c2)OC(C)(C)CC3=O)c1	.	.	8	.	-2
Cc1ccc(/C=C/C(=O)OCC(=O)N(C)c2c(N)n(Cc3ccccc3)c(=O)[nH]c2=O)o1	.	.	4	.	-3
C=C(C)CNC(=S)N/N=C/c1c(F)cccc1F	7	-3	10	-3	-1
